{"data": "Measured values from different studies", "PSMB8": "Proteasome subunit beta type-8 (PSMB8, Homo sapiens, UniProt P28062)", "TYMS": "Thymidylate synthase (TYMS, Homo sapiens, UniProt P04818)", "DYRK1B": "Dual specificity tyrosine-phosphorylation-regulated kinase 1B (DYRK1B, Homo sapiens, UniProt Q9Y463)", "DHODH": "Dihydroorotate dehydrogenase (quinone), mitochondrial (DHODH, Homo sapiens, UniProt Q02127)", "note": "Each line is one published result; the experiments were not run side by side."}
{"SMILES": "Cc1ncc(C(=O)N[C@@H](CC(C)C)C(=O)N[C@@H](CC2CCCCC2)C(=O)N[C@H](/C=C/S(C)(=O)=O)Cc2ccc(CN)cc2)s1", "target": "PSMB8", "read-out": "enzyme activity", "mode": "inhibitor", "setting": "lysate", "IC50": "> 10 µM"}
{"SMILES": "CC(=O)N[C@@H](CC(=O)O)C(=O)N[C@@H](CCC(=O)O)C(=O)N[C@H](C(=O)N[C@H](C=O)CC(=O)O)C(C)C", "target": "Caspase-7 (CASP7, Homo sapiens, UniProt P55210)", "read-out": "enzyme activity", "mode": "inhibitor", "IC50": "0.00175 µM"}
{"SMILES": "CC(C)C[C@H](NC(=O)c1ccc(-c2ccccc2)nc1)C(=O)N[C@@H](CC(C)C)C(=O)N[C@H](/C=C/S(C)(=O)=O)Cc1ccc(CN)cc1", "target": "PSMB8", "read-out": "enzyme activity", "mode": "inhibitor", "setting": "lysate", "IC50": "> 10 µM"}
{"SMILES": "CCOCc1nc(O)c(-c2nnc(Cc3ccc(Cl)cn3)o2)c(O)c1-c1c(OC)cccc1OC", "target": "Alpha-1D adrenergic receptor (ADRA1D, Homo sapiens, UniProt P25100)", "read-out": "ligand displacement", "technique": "radioligand", "IC50": "> 30 µM"}
{"SMILES": "Cc1ccc(Nc2c(-c3ccc(S(C)(=O)=O)cc3)nc3cccc(C)n23)cc1", "target": "Prostaglandin G/H synthase 2 (PTGS2, Homo sapiens, UniProt P35354)", "read-out": "enzyme activity", "mode": "inhibitor", "IC50": "0.12 µM"}
{"SMILES": "CCOC(=O)C1CCN(C(=O)c2ccc(N(C)Cc3cnc4nc(N)nc(N)c4n3)cc2)CC1", "target": "TYMS", "read-out": "enzyme activity", "mode": "inhibitor", "IC50": "74 µM"}
{"SMILES": "CCOc1ccc2c(-c3cc(C)nc(Nc4cc(OC)cc(C(F)(F)F)c4)n3)cnn2n1", "target": "DYRK1B", "read-out": "enzyme activity", "mode": "inhibitor", "IC50": "> 10 µM"}
{"SMILES": "Cc1nc(Nc2ccc(C(F)(F)F)cc2)c2c(C(F)(F)F)noc2n1", "target": "DHODH", "read-out": "enzyme activity", "mode": "inhibitor", "technique": "absorbance", "IC50": "18 µM"}
{"SMILES": "Cn1cc(C2=C(c3coc4ccccc34)C(=O)NC2=O)c2cc(Br)ccc21", "target": "DYRK1B", "read-out": "enzyme activity", "mode": "inhibitor", "IC50": "0.59 µM"}
{"SMILES": "C=C1/C(=C\\C=C2/CCC[C@]3(C)[C@@H]([C@H](C)/C=C/[C@@H](O)C4CC4)CC[C@@H]23)C[C@@H](O)C[C@@H]1O", "target": "Multidrug resistance-associated protein 1 (ABCC1, Homo sapiens, UniProt P33527)", "read-out": "transporter uptake", "mode": "inhibitor", "technique": "radiometric", "setting": "cell membranes", "IC50": "12.3 µM"}
{"SMILES": "CCOC(=O)C1CCN(C(=O)c2ccc(N(CC)Cc3cnc4nc(N)nc(N)c4n3)cc2)CC1", "target": "TYMS", "read-out": "enzyme activity", "mode": "inhibitor", "IC50": "91.9 µM"}
{"SMILES": "O=C(N=Nc1c(O)[nH]c2ccccc12)c1cccs1", "target": "TYMS", "read-out": "enzyme activity", "mode": "inhibitor", "technique": "radiometric", "IC50": "260 µM"}
{"SMILES": "Cc1nc(Nc2ccc(S(F)(F)(F)(F)F)cc2)c2c(C(F)(F)F)noc2n1", "target": "DHODH", "read-out": "enzyme activity", "mode": "inhibitor", "technique": "absorbance", "IC50": "> 100 µM"}
{"SMILES": "Cc1ncc(C(=O)N[C@H](C(=O)N[C@@H](CC(C)C)C(=O)N[C@H](/C=C/S(C)(=O)=O)Cc2ccc(CN)cc2)C2CCCCC2)s1", "target": "PSMB8", "read-out": "enzyme activity", "mode": "inhibitor", "setting": "lysate", "IC50": "3.14 µM"}
{"SMILES": "COC(=O)C1CCN(C(=O)c2ccc(NCc3cnc4nc(N)nc(N)c4n3)cn2)CC1", "target": "TYMS", "read-out": "enzyme activity", "mode": "inhibitor", "IC50": "80 µM"}
{"SMILES": "Cc1ncc(C(=O)N[C@@H](CC2CCC(C)CC2)C(=O)N[C@@H](CC(C)C)C(=O)N[C@H](/C=C/S(C)(=O)=O)Cc2ccc(CN)cc2)s1 (some centres unmarked)", "target": "PSMB8", "read-out": "enzyme activity", "mode": "inhibitor", "setting": "lysate", "IC50": "> 10 µM"}
{"SMILES": "CCn1ncc2c1-c1cnc(N)c(c1)O[C@H](C)c1cc(F)ccc1-c1nn(C)nc1C2", "target": "Ephrin type-A receptor 1 (EPHA1, Homo sapiens, UniProt P21709)", "read-out": "enzyme activity", "mode": "inhibitor", "technique": "radiometric", "IC50": "0.285 µM"}
{"SMILES": "Oc1ccc(Cl)cc1Nc1nc(NCC2CCCO2)c2ccccc2n1 (centres unmarked)", "target": "Lysosomal acid glucosylceramidase (GBA1, Homo sapiens, UniProt P04062, R534H)", "read-out": "enzyme activity", "mode": "inhibitor", "IC50": "19 µM"}
{"SMILES": "Cc1c(C(=O)NC(C)c2nc[nH]n2)[nH]c(Cl)c1C1(c2ccc(C(F)(F)F)nc2)CC1 (centres unmarked)", "target": "DHODH", "read-out": "enzyme activity", "mode": "inhibitor", "IC50": "> 100 µM"}
{"SMILES": "CCCN(C)Cc1cc(-c2[nH]c3cccc(F)c3c(=O)c2C)ccc1Cc1ccc(OC(F)(F)F)cc1", "target": "DHODH", "read-out": "enzyme activity", "mode": "inhibitor", "IC50": "> 10 µM"}
{"SMILES": "C[C@@H]1O[C@H](CNS(=O)(=O)c2ccc(C#CC3CC3)s2)[C@@H](O)[C@H](O)[C@@H]1O", "target": "Fucose-binding lectin PA-IIL (lecB, Pseudomonas aeruginosa, UniProt Q9HYN5)", "read-out": "enzyme activity", "mode": "inhibitor", "IC50": "2.5 µM"}
{"SMILES": "CC(C)C[C@H](NC(=O)[C@H](Cc1ccccc1)N=[N+]=[N-])C(=O)N[C@@H](CC(C)(C)F)C(=O)N[C@H](/C=C/S(C)(=O)=O)Cc1ccc(CN)cc1", "target": "PSMB8", "read-out": "enzyme activity", "mode": "inhibitor", "setting": "lysate", "IC50": "2.34 µM"}
{"SMILES": "O=C1N[C@H]2n3c(cc(Br)c3Br)C(=O)N3CCC[C@]23N1 (racemic)", "target": "Proteasome subunit beta type-8, chymotrypsin-like site (PSMB8, Homo sapiens, UniProt P28062)", "read-out": "enzyme activity", "mode": "inhibitor", "IC50": "6.7 µM"}
{"SMILES": "Cc1nc(NC2CCc3cc(Br)ccc3C2)c2c(C)noc2n1 (centres unmarked)", "target": "DHODH", "read-out": "enzyme activity", "mode": "inhibitor", "technique": "absorbance", "IC50": "> 100 µM"}
{"SMILES": "Cc1ncc(C(=O)N[C@@H](CC2CCCC3CCCCC32)C(=O)N[C@@H](CC(C)C)C(=O)N[C@H](/C=C/S(C)(=O)=O)Cc2ccc(CN)cc2)s1 (some centres unmarked)", "target": "PSMB8", "read-out": "enzyme activity", "mode": "inhibitor", "setting": "lysate", "IC50": "0.555 µM"}
{"SMILES": "COC[C@@H](C)NC1CCC(Nc2cc(-c3cccc(NCC4(C#N)CCOCC4)n3)c(Cl)cn2)CC1 (some centres unmarked)", "target": "DYRK1B", "read-out": "enzyme activity", "mode": "inhibitor", "technique": "FRET", "IC50": "0.35 µM"}
{"SMILES": "CC[C@@H]1[C@H](F)C(=O)N[C@@H]1COc1nccc2cc(C(N)=O)c(OC)cc12", "target": "Ephrin type-A receptor 7 (EPHA7, Homo sapiens, UniProt Q15375)", "read-out": "enzyme activity", "mode": "inhibitor", "IC50": "> 5 µM"}
{"SMILES": "COC1CCC(C[C@H](NC(=O)[C@H](CC(C)C)NC(=O)c2cnc(C)s2)C(=O)N[C@H](/C=C/S(C)(=O)=O)Cc2ccc(CN)cc2)CC1 (some centres unmarked)", "target": "PSMB8", "read-out": "enzyme activity", "mode": "inhibitor", "setting": "lysate", "IC50": "> 10 µM"}
{"SMILES": "COc1ccc(S(=O)(=O)ON=C2C=C(C)C(=O)C(C)=C2)cc1", "target": "Histone acetyltransferase KAT7 (KAT7, Homo sapiens, UniProt O95251)", "read-out": "enzyme activity", "mode": "inhibitor", "technique": "radiometric", "IC50": "> 100 µM"}
{"SMILES": "Cc1ncc(C(=O)N[C@@H](CC(C)C)C(=O)N[C@@H](CC2CCC(C)CC2)C(=O)N[C@H](/C=C/S(C)(=O)=O)Cc2ccc(CN)cc2)s1 (some centres unmarked)", "target": "PSMB8", "read-out": "enzyme activity", "mode": "inhibitor", "setting": "lysate", "IC50": "> 10 µM"}
{"SMILES": "Cc1cc(Nc2ccc(C(C)(C)C)cc2)n2ncnc2n1", "target": "DHODH", "read-out": "enzyme activity", "mode": "inhibitor", "IC50": "> 100 µM"}
{"SMILES": "CN1CCN(c2ccc(Nc3ncc4cc(C#N)c(=O)n(C5CCCC5)c4n3)cc2)CC1", "target": "Dual specificity tyrosine-phosphorylation-regulated kinase 1A (DYRK1A, Homo sapiens, UniProt Q13627)", "read-out": "enzyme activity", "mode": "inhibitor", "IC50": "0.807 µM"}
